# TCR CD3 inh = inhibitors of human TCR-CD3 interaction. TAMRA-labeled TCR probe fluorescence, biochemical. inhibition, % at 9.4 µM. 360,000 compounds, 0.37% hits. AID 651800; in the data active = inhibition above about 19%;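 note: recombinant mutant TCR 2C K166C tagged with TAMRA read by polarization; 0% = receptor in buffer alone and 100% = receptor with positive control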
# ATG4B inhibitor = inhibitors of human ATG4B cysteine protease; ATG4B cleavage of LC3-PLA2, NBD-HPC fluorescence, 1 h; inhibition, % at 8.33 µM; 340,000 compounds, 0.51% hits; AID 504462; in the data active = inhibition above about 40%
# SIAE primary = inhibitors of human sialic acid acetylesterase SIAE. Q9HAT2. SIAE FP-Rh probe binding, fluorescence polarization. inhibition, % at 9.66 µM. 370,000 compounds, 0.69% hits. AID 1053197;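 active = inhibition above a cutoff: mean of compounds within the control limits plus 3 SD of those, cut at about 17% in these data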;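 note: 0% = plate median of compound wells and 100% = probe without SIAE protein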
# HTRA1 inhibitor = HTRA1 (human) protease inhibition; recombinant HTRA1, FP-rhodamine activity-based probe, fluorescence polarization; inhibition, % at 5.96 µM; 340,000 compounds, 0.5% hits; AID 504803; in the data active = inhibition above about 36%;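 note: 0% = enzyme with DMSO and 100% = wells lacking enzyme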
# Target sequence (Q92743 whole entry, looked up): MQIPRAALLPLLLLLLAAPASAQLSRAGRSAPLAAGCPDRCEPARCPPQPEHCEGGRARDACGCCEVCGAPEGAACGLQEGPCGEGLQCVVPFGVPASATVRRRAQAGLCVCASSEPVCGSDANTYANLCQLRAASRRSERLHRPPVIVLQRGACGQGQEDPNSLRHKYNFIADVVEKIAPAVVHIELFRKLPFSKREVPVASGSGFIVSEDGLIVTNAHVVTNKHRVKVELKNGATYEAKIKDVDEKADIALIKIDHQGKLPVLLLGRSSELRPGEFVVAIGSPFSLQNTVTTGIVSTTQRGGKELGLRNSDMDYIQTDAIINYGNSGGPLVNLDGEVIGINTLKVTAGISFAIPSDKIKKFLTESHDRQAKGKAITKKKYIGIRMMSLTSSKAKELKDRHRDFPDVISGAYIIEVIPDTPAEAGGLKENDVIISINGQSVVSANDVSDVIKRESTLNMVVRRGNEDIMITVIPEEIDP
# mABHD4 FP = inhibits mouse alpha/beta hydrolase domain 4. Q8VD66. 370,000 compounds, 0.54% hits. inhibition, % at 8.92 µM. purified mABHD4, FP-Rh probe fluorescence polarization;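 active = inhibition exceeding the mean over every tested compound plus 3 SD, cut at about 30% in these data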;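 note: 0% = plate median of compound wells and 100% = S159A mutant with DMSO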
#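 Test system: mABHD4 protein | Buffer or medium: HEPES pH 7.0 buffer, 150 mM NaCl, 0.01% Pluronic F-127 | Probe or stimulus: FP-Rh fluorescent activity-based probe, added after compound pre-incubation | Timing: Pre-incubation 45 min, probe exposure 60 min, at 25 °C | Technique: Fluorescence polarization, excitation 525 nm, emission 598 nm, BODIPY TMR filters | Repeats: Single well per compound (singlicate)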
# PRMT1 FP inh = inhibitors of human PRMT1 | Q99873 | recombinant PRMT1, activity-based probe fluorescence polarization | inhibition, % at 2.79 µM | 370,000 compounds, 1.3% hits | AID 652257;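 active = inhibition above about 21% made by adding two undisclosed values, limit read from the data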
# PRMT1 confirm = confirmation of human PRMT1 inhibitors. inhibition, % at 2.79 µM. 3,300 compounds, 42% hits. shares compounds with PRMT1 FP inh. recombinant His-PRMT1, activity-based probe fluorescence polarization. AID 687036;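 active = mean inhibition across replicates above the hit cutoff derived for the earlier primary screen, cut at about 22% in these data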
# Active calls of the source: *; x = no result shown. An excerpt weighted towards active compounds, which were near 2.9% of everything screened.
SMILES,TCR CD3 inh,ATG4B inhibitor,SIAE primary,HTRA1 inhibitor,mABHD4 FP,PRMT1 FP inh,PRMT1 confirm
COC(=O)[C@]12CCCCC=C1N(Cc1ccc(OC)cc1)C(=O)[C@@H]2CC(=O)NCCc1ccccc1OC,x,x,1,x,-5,-1,x
Cc1nn(-c2ccccc2)c2c1C(c1ccncc1)C(C#N)=C(N)O2 (configuration not stated),6,7,8,4,11,1,x
O=C(NCc1ccccc1Cl)C1CCC(CNS(=O)(=O)c2cccc3cccnc23)CC1 (configuration not stated),x,x,-1,x,5,17,x
COc1ccc(OC)c(/C=N/NC(=O)c2cc(-c3ccc(C)o3)nc3ccccc23)c1,-4,-6,-12,-23,-27,30*,7
Cc1cc(-c2nnc(SCC(=O)Nc3nc(-c4ccc(Cl)cc4)cs3)o2)no1,-9,4,-12,25,-4,42*,5
CN1CCN(C2=C(NS(=O)(=O)c3cccs3)C(=O)c3ccccc3C2=O)CC1,1,-4,-3,1,3,-4,x
Cc1ccc(CN2CCCCC(NC(=O)Nc3cccc(F)c3)C2=O)cc1 (configuration not stated),x,x,-6,x,-4,-3,x
CN(C)[C@H]1CCN(c2ccc3c(c2)O[C@H]2CCN(C2)S3(=O)=O)C1,x,x,1,x,-3,1,x
CC(C)n1c(=S)[nH]c2c1c(=O)[nH]c(=O)n2C,0,3,7,3,4,45*,47*
COC(=O)[C@]12C=CCN1[C@H](c1ccccc1)c1c(c3ccccc3n1S(=O)(=O)c1ccc(C)cc1)C2,x,x,-29,x,-15,4,x
Cc1ccc(C(=O)O)cc1NC(=S)NC(=O)C(c1ccccc1)c1ccccc1,2,-3,-8,-30,-14,-3,x
O=C(N/N=C\c1ccc(Cl)s1)c1ccc(Cn2cccn2)o1,-6,-7,12,8,1,0,x
O=C(CC(SCCO)c1ccc(F)cc1)c1ccco1 (configuration not stated),5,-2,-1,7,-1,33*,30*
CNC(=O)/C=C1\NC(C)(C)Cc2ccccc21,5,-25,0,0,-15,41*,55*
C[C@H](O)[C@@H]1C(=O)N2CCc3c([nH]c4c(-c5ccc6c(c5)OCO6)cccc34)[C@@H]2C[C@@H]1N(C)C(=O)OCc1ccccc1,x,x,7,x,-3,-4,x
CC(C(=O)N1CCOCC1)N1C(=O)c2cccc3cccc(c23)C1=O (configuration not stated),4,-5,-5,-6,3,-3,x
Fc1ccccc1/C=C1\CCCC2=C1NC(=S)NC2c1ccccc1F (configuration not stated),4,17,4,-34,-9,38*,20
CC(=O)Nc1ccc(S(=O)(=O)Nc2nc3ccccc3nc2Sc2nncn2C)cc1,7,-8,-3,3,3,25*,5
COC(=O)C1CN(Cc2ccc(F)cc2)CCS(=O)(=O)N1Cc1ccccc1 (configuration not stated),x,x,1,x,-5,-2,x
COc1ccc(CCNC(=O)CC2SC(=NCCc3ccccc3)NC2=O)cc1 (configuration not stated),-1,-4,-1,4,7,26*,7
Cc1c([N+](=O)[O-])c(C(=O)Sc2ccc(Br)cc2)nn1C,-8,-4,-1,7,2,50*,75*
COc1cccc(Cn2cnc(-c3ccccc3OC)c2-c2ccco2)c1,-6,x,-6,x,1,32*,5
COC(=O)Cc1ccc(NC(=S)NCc2cccc(OC)c2)cc1,8,21,1,1,4,-2,x
CCn1c(N)c(C(=O)NCC2CCCO2)sc1=S (configuration not stated),2,-8,1,7,4,8,x
O=c1cc(N2CCN(c3ccnc4cc(Cl)ccc34)CC2)[nH]c(=O)n1C1CCCCC1,x,x,7,x,1,-3,x
SMILES,TCR CD3 inh,ATG4B inhibitor,SIAE primary,HTRA1 inhibitor,mABHD4 FP,PRMT1 FP inh,PRMT1 confirm
Cc1ccc(N2C(=O)c3ccccc3C2C(=O)c2cc(C)ccc2O)cc1 (configuration not stated),3,-5,-9,-17,11,17,x
Nc1c(C(=O)Nc2ccccc2F)sc2nc(-c3cccnc3)ccc12,2,3,0,-6,3,14,x
COCCNC(=O)C1Nc2ccc(OC(F)(F)F)cc2C2C=CCC12 (configuration not stated),3,-9,13,33,29,26*,7
CC(=O)OCC1=C(C(=O)O)N2C(=O)C(NC(=O)COc3ccc(F)cc3)C2SC1 (configuration not stated),6,-14,1,-17,-2,37*,48*
C[C@H](O)[C@@H]1CN2CCc3c([nH]c4c(-c5ccc6c(c5)OCO6)cccc34)[C@@H]2C[C@@H]1N(C)C(=S)NCCc1ccccc1,x,x,0,x,-11,-4,x
O=c1c2ccccc2sn1-c1nccs1,-1,-5,-2,x,10,97*,88*
Cc1ccc(NC(=O)NNC(=O)CCn2nc(C)c([N+](=O)[O-])c2C)cc1C,x,x,-11,x,-3,-2,x
CC1(C)CC(=O)C2=C(C1)Nc1ccccc1NC2c1ccccc1F (configuration not stated),2,-5,12,3,-4,5,x
C#CCCCN([C@@H](CC(C)C)C(=O)OC)S(=O)(=O)c1ccc(F)cc1Br,x,x,-1,x,-8,-7,x
Cc1cc(C)c(-c2csc(NC(=O)C3=COCCO3)n2)c(C)c1,-10,6,-5,-13,-3,1,x
Cc1c(O)ccc(/C(Cc2ccc3ccccc3n2)=N\N)c1O,-4,-6,9,1,-6,-6,x
CC(C)n1c(CNC(=O)c2ccccc2F)nnc1SCC(=O)NC1CCCCC1,0,12,-37,-19,7,33*,0
O=C(CSc1ccccn1)c1ccc(F)cc1,5,-4,-3,-3,0,27*,24*
Nc1c(C(=O)NCC(O)c2ccccc2)cnn1-c1ccccc1 (configuration not stated),x,x,-1,x,2,-5,x
O=C(O)c1ccc2c(c1)C1C=CCC1C(c1ccncc1)N2 (configuration not stated),-2,-1,1,6,-1,-5,x
CCc1c(O)nc(SCC(=O)Nc2nc3ccccc3s2)n(C2CCCCC2)c1=O,2,-4,-4,0,-7,45*,50*
CCOC(=O)C1Nc2ccc(C(=O)O)cc2C2C=CCC12 (configuration not stated),8,7,-3,25,25,30*,38*
O=C1CC(Sc2nnnn2-c2ccccc2)C(=O)N1c1cccc(Cl)c1 (configuration not stated),-4,-3,-4,-2,2,74*,79*
COCC(=O)N1[C@H](CO)[C@@H](c2ccc(-c3cccnc3)cc2)[C@H]1CN(C)S(=O)(=O)c1ccccc1[N+](=O)[O-],x,x,0,x,6,0,x

# Assay outcomes as filed in PubChem BioAssay.
